T cell HTS: T cell immune modulators affecting CD8 T cell-vesicle binding. 2C CD8+ T cell-vesicle binding, flow cytometry; stronger effect = lower value. response (vesicle binding), % at 7 µM. 0.068% of 330,000 active. AID 2052;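 active means response, share of CD8 T cells binding vesicles, and their 90th percentile fluorescence all below set limits, cut at about 80% in these data, passing the limit was not always enough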;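 further: values below 100% mean blocked vesicle binding to the CD8+ T cells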
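Material: 2C TCR transgenic mouse naive CD8+ T cells, MACS-purified. Also added: QL9-charged Drosophila Ld/ICAM-1/B7-1 vesicles. Timing: binding 1.5 h at 37 °C. Measured by: high-throughput flow cytometry with anti-B7-1 and anti-CD8 staining. Read-out: percent CD8+ FL2 mean versus row control. Controls: Unloaded micro-vesicles (low), QL9 vesicles with 0.7% DMSO (high).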
Vif imaging: blocks HIV Vif function; HEK293T cells, Vif self-association by quenched fluorescence, imaging, 24 h; inhibition, % at 7.49 µM; 0.35% of 340,000 active; AID 602346; in the data active means inhibition above about 50%, passing the limit was not always enough; inconclusive means no clear call, values can overlap the other calls; inactive means below about 31%
Casp6 inh: blocks human caspase-6 cleavage activity; 0.53% of 350,000 active; P55212; AID 686996; purified caspase-6, Z-VEID-R110 cleavage fluorescence; inhibition, % at 12.5 µM;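 active means mean inhibition across replicates at least about 35%, with every replicate also reaching that limit, limit read from the data; inconclusive means only one of the two criteria met; inactive means neither criterion met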
Target sequence (P55212 24-179 limits assumed): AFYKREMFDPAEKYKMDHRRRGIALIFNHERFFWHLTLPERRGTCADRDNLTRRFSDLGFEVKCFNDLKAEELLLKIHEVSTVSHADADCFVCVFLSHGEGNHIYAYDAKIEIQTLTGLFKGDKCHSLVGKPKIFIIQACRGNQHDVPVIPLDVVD
Target sequence (P55212 194-293 limits assumed): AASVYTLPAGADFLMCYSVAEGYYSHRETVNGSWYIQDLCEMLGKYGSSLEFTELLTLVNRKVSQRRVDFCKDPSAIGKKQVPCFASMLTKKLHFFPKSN
Myeloid diff MLP: promotes myeloid progenitor differentiation. ER-HoxA9 myeloid progenitors, lysozyme-GFP differentiation, flow cytometry. 1% of 360,000 active. calls only at 10 µM. AID 624256;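 active means normalized GFP-positive differentiation at or above the plate's own cutoff, the solvent-only control mean plus 3 SD; inconclusive means no clear call, values can overlap the other calls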;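 further: cells exposed to compound for four days before flow analysis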
Hits are given with their value; ! = a repeat was not active. Most compounds without a hit are left out; they make up all but 1.4% or so of the library.

How did CCOc1nc(NCCO)nc(Nc2cc(Cl)ccc2OC)n1 do in these assays?
T cell HTS: inactive; Vif imaging: inactive; Casp6 inh: inactive; Myeloid diff MLP: inactive

How did CN1C(=O)NC(c2ccccc2[N+](=O)[O-])C2=C1CCCC2=O (configuration not stated) do in these assays?
T cell HTS: inactive; Vif imaging: inactive; Casp6 inh: inactive; Myeloid diff MLP: active

How did O=C(O)/C=C1\NC(=O)c2ccccc21 do in these assays?
T cell HTS: inactive; Vif imaging: inactive; Myeloid diff MLP: inactive

Results for CCOc1ccc(N2CC(C(=O)NCC(=O)Nc3ccc(F)c(F)c3F)CC2=O)cc1 (configuration not stated) ?
T cell HTS: inactive; Vif imaging: inactive; Casp6 inh: 44; Myeloid diff MLP: inactive

What do the screens show for `COc1ccc(CCNC(=O)Cn2cnc3ccccc3c2=O)cc1OC`?
T cell HTS: inactive; Vif imaging: inactive; Myeloid diff MLP: inactive

Results for O=C(CCc1nnc2ccc(NCc3ccco3)nn12)N1CCN(c2ccccc2)CC1 ?
T cell HTS: inactive; Vif imaging: inactive; Casp6 inh: inactive; Myeloid diff MLP: inconclusive

Results for O=C(/C=C/c1ccco1)Nc1nnc(-c2ccco2)s1 ?
T cell HTS: inactive; Vif imaging: inactive; Casp6 inh: inactive; Myeloid diff MLP: active

What do the screens show for `COc1cccc(CN2CCN(CCc3ccccc3)C(CCO)C2)c1OC` (configuration not stated)?
T cell HTS: inactive; Vif imaging: inactive; Casp6 inh: inactive; Myeloid diff MLP: active

Results for NNc1nc2c(-c3cccc(C(F)(F)F)c3)nnn2c2ccccc12 ?
T cell HTS: inactive; Vif imaging: inactive; Casp6 inh: inactive; Myeloid diff MLP: active

What do the screens show for `COc1ccc(C(=O)Nc2cccnc2Cl)cc1OC`?
T cell HTS: inactive; Vif imaging: inactive; Casp6 inh: inactive; Myeloid diff MLP: inactive

What do the screens show for `O=C(C[n+]1cc(Br)cc2ccccc21)c1ccccc1`?
T cell HTS: inactive; Vif imaging: 55; Casp6 inh: inactive; Myeloid diff MLP: inactive

What do the screens show for `O=C(C[C@H]1CC[C@@H](NC(=O)Nc2cc(F)ccc2F)[C@@H](CO)O1)Nc1ccccc1`?
Casp6 inh: inactive

What do the screens show for `CO[C@@H]1CN(C)C(=O)c2cc(NC(=O)c3ccc4c(c3)OCO4)ccc2OC[C@H](C)NC[C@H]1C`?
Casp6 inh: inactive

How did CNC[C@@H]1Oc2ccc(NC(=O)Nc3ccccc3)cc2CC(=O)N([C@H](C)CO)C[C@H]1C do in these assays?
Casp6 inh: inactive

How did COc1cccc(C(=O)Nc2ccccc2C(=O)N2CCCC2)c1 do in these assays?
T cell HTS: inactive; Vif imaging: inactive; Myeloid diff MLP: inactive

What do the screens show for `CO[C@H]1CN(C)C(=O)c2ccc(NS(=O)(=O)c3cn(C)cn3)cc2OC[C@@H](C)NC[C@@H]1C`?
Casp6 inh: inactive

Results for CC(=O)N1c2ccccc2Oc2cc3ccccc3cc21 ?
T cell HTS: inactive; Vif imaging: inactive; Myeloid diff MLP: inactive

Results for CC1(C)C2CC[C@]3(C)C(CC=C4[C@@H]5C[C@@](C)(CO)[C@@H](O)C[C@]5(C(=O)O)CC[C@]43C)[C@@]2(C)CC[C@@H]1O (some centres not stated) ?
T cell HTS: inactive; Vif imaging: 67; Myeloid diff MLP: inactive

Results for Cc1ccc(C2=NOC(=O)/C2=C\c2ccc(C)o2)cc1 ?
T cell HTS: inactive; Vif imaging: inactive; Casp6 inh: 40.7; Myeloid diff MLP: inactive

What do the screens show for `Cn1c(=O)oc2cc(S(=O)(=O)N3CCCC(C(=O)NCc4ccc5c(c4)OCO5)C3)ccc21` (configuration not stated)?
T cell HTS: inactive; Vif imaging: inactive; Casp6 inh: inactive; Myeloid diff MLP: inactive

How did O=C(CCl)N1c2ccccc2Oc2ccc3ccccc3c21 do in these assays?
Vif imaging: inactive; Casp6 inh: inactive; Myeloid diff MLP: active

How did NCCCC[C@H](N[C@@H](CCc1ccccc1)C(=O)O)C(=O)N1CCC[C@H]1C(=O)O do in these assays?
T cell HTS: inactive; Vif imaging: 79!; Casp6 inh: inactive; Myeloid diff MLP: inactive

Results for COc1ccc(S(=O)(=O)N2CCC3(CC2)CN(Cc2ccccc2OC)[C@@H](CO)c2[nH]c4cc(OC)ccc4c23)cc1 ?
Casp6 inh: inactive

How did CC#CC#Cc1cccc(=O)o1 do in these assays?
T cell HTS: inactive; Vif imaging: inactive; Casp6 inh: 53.1; Myeloid diff MLP: inactive

Results for Cn1c(=O)c(C(=O)NNC(=O)c2ccccc2F)c(O)c2ccccc21 ?
T cell HTS: inactive; Vif imaging: inactive; Casp6 inh: inactive; Myeloid diff MLP: active

Results for CC(C)(C)c1ccc(C(=O)Nc2ccc(S(=O)(=O)Nc3cnc4ccccc4n3)cc2)cc1 ?
T cell HTS: inactive; Vif imaging: inactive; Casp6 inh: 60.5; Myeloid diff MLP: inactive

How did COc1ccc(N(C(=O)c2snc(C(N)=O)c2N)C(C(=O)NC2CCCC2)c2ccco2)c(OC)c1 (configuration not stated) do in these assays?
Vif imaging: inactive; Casp6 inh: 62.8

What do the screens show for `Clc1cc2c(c(Cn3cnc4ccccc43)c1)OCOC2`?
T cell HTS: inactive; Vif imaging: inactive; Myeloid diff MLP: inactive

What do the screens show for `COc1ccccc1N1CCN(C(=O)C2CCN(S(=O)(=O)c3ccc(F)cc3)CC2)CC1`?
T cell HTS: inactive; Vif imaging: inactive; Myeloid diff MLP: inactive

What do the screens show for `CCOc1ccc(-c2cc(C(=O)NCCCn3ccnc3)c3cc(Br)ccc3n2)cc1`?
T cell HTS: inactive; Vif imaging: 61; Casp6 inh: inactive; Myeloid diff MLP: inactive

How did COc1ccc2c3c(n(C)c2c1)[C@H](CO)N(C(=O)Nc1ccc(F)cc1)CC31CCN(C(=O)CN2CCOCC2)CC1 do in these assays?
Casp6 inh: inactive

How did COc1cccc(-c2ccc3c(c2)[C@@H]2[C@@H](CCN2C(=O)C2CCCC2)[C@H](CO)N3)c1 do in these assays?
Casp6 inh: inactive

How did Cc1ccc(C(=O)N/C(=C\c2ccc(-c3ccccc3[N+](=O)[O-])o2)C(=O)NCCCN(C)C)cc1 do in these assays?
T cell HTS: inactive; Vif imaging: inactive; Casp6 inh: inactive; Myeloid diff MLP: inactive

Results for N#CC(C(=O)NCCc1ccccc1)c1nc2ccccc2nc1N1CCOCC1 (configuration not stated) ?
T cell HTS: inactive; Vif imaging: 64.0; Myeloid diff MLP: inactive

How did Nc1ccc2ncccc2c1N do in these assays?
T cell HTS: inactive; Vif imaging: inactive; Myeloid diff MLP: active

What do the screens show for `O=CNC1c2ccccc2CCc2ccccc21`?
Vif imaging: 61.3; Casp6 inh: inactive; Myeloid diff MLP: inactive

Results for COc1ccc(Br)cc1/C=N/NC(=O)c1ccc(COc2ccc3c(c2)CCC3)o1 ?
T cell HTS: inactive; Vif imaging: inactive; Myeloid diff MLP: active

How did CC(C)NC(=O)N(C)C[C@@H]1Oc2ccc(NS(=O)(=O)c3ccc(Cl)cc3)cc2CC(=O)N([C@@H](C)CO)C[C@H]1C do in these assays?
Casp6 inh: inactive

Results for CN1[C@H](C(=O)NC2Cc3ccccc3C2)[C@@H](CO)[C@@H]2Cn3c(ccc(C4=CCCC4)c3=O)[C@@H]21 ?
Casp6 inh: inactive

How did O=C(/C=C/c1ccco1)NC(=S)Nc1ccccc1N1CCCC1 do in these assays?
T cell HTS: inactive; Vif imaging: inactive; Myeloid diff MLP: inactive

Assay outcomes deposited in PubChem BioAssay by several laboratories.
